Test results published in ChEMBL document CHEMBL4052819 (2017).
Values after ≈ are worked out from the molar mass of the structure shown. Active and inactive are the calls of the source. No cut-off for these calls is given here. Non-standard residues stand in square brackets, D forms with d. Residues, ends and D or L forms follow the SMILES beside them. *: point of attachment. Decanoyl = CCCCCCCCCC(=O)*; Dab = NCC[C@H](N)C(=O)O

Experiments:
Format in all cases: functional
Enterococcus faecium [1] = assay: Bactericidal activity against Enterococcus faecium ATCC 19434; settings: read-out: MBC99.9
In short: (§1)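 MBC from MIC plates at end point: 50 μL from each well with no visible growth plated on tryptic soy agar and counted. MBC taken as lowest concentration giving ≥99.9% fall in viable count relative to initial inoculum. Three independent experiments, one replicate each.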

Staphylococcus aureus [2] = assay: Antibacterial activity against methicillin-resistant Staphylococcus aureus LAC
Acinetobacter baumannii [3] = assay: Antibacterial activity against Acinetobacter baumannii ATCC 19606 after 18 to 20 hrs by broth microdilution method; settings: ATCC 19606 = CIP 70.34 = JCM 6841
Klebsiella pneumoniae [4] = assay: Antibacterial activity against Klebsiella pneumoniae ATCC 13883 after 18 to 20 hrs by broth microdilution method
Staphylococcus aureus [5] = assay: Antibacterial activity against Staphylococcus aureus ATCC 29213 after 18 to 20 hrs in presence of 95% serum by broth microdilution method
In short: (§2)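 Same microdilution with human serum as medium: compound 2-fold diluted in 100% serum, mixed 1:1 with 90% serum holding ~1.5 × 10^5 CFU/mL, giving 95% serum and final 0.5–64 μg/mL. MIC read as no visible growth after incubation as for the broth test.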

Staphylococcus aureus [6] = assay: Antibacterial activity against Staphylococcus aureus ATCC 29213 after 18 to 20 hrs by broth microdilution method
In short: (§3)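 Broth microdilution in tryptic soy broth: 2-fold dilutions mixed 1:1 with ~1.5 × 10^5 CFU/mL inoculum, final 0.5–32 μg/mL; 37 °C, 18–20 h. MIC taken as lowest concentration giving no visible growth. At least three independent experiments, one replicate each.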

Escherichia coli [7] = assay: Antibacterial activity against Escherichia coli ATCC 25922 after 18 to 20 hrs by broth microdilution method; in short: as §3
Pseudomonas aeruginosa [8] = assay: Antibacterial activity against Pseudomonas aeruginosa ATCC 27853 after 18 to 20 hrs by broth microdilution method; in short: as §3
Staphylococcus aureus [9] = assay: Bactericidal activity against Staphylococcus aureus ATCC 29213; settings: read-out: MBC99.9; in short: as §1
Klebsiella pneumoniae [10] = assay: Bactericidal activity against Klebsiella pneumoniae ATCC 13883; settings: read-out: MBC99.9; in short: as §1
Pseudomonas aeruginosa [11] = assay: Bactericidal activity against Pseudomonas aeruginosa ATCC 27853; settings: read-out: MBC99.9; in short: as §1
Staphylococcus aureus [12] = assay: Antibacterial activity against methicillin-resistant Staphylococcus aureus ATCC 43300 after 18 to 20 hrs by broth microdilution method
In short: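 Broth microdilution in tryptic soy broth: 2-fold dilutions mixed 1:1 with ~1.5 × 10^5 CFU/mL bacterial suspension in TSB, final 0.5–32 μg/mL, 37 °C for 18–20 h. MIC = lowest concentration with no visible growth. At least three independent experiments, one replicate each.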

Staphylococcus aureus [13] = assay: Bactericidal activity against methicillin-resistant Staphylococcus aureus ATCC 43300; settings: read-out: MBC99.9
In short: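 MBC taken at the end of the MIC test: 50 μL from each well without visible growth plated on tryptic soy agar. MBC = lowest concentration giving ≥99.9% reduction in viable cells relative to the initial inoculum. Three independent experiments, one replicate each.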

Escherichia coli [14] = assay: Bactericidal activity against Escherichia coli ATCC 25922; settings: read-out: MBC99.9; in short: as §1
Pseudomonas aeruginosa [15] = assay: Bactericidal activity against Pseudomonas aeruginosa ATCC 27853 after 60 mins in presence of LPS
In short: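 P. aeruginosa at ~10^6 CFU/mL in TSB with E. coli O111:B4 LPS (final 10, 25, 50 or 100 μg/mL), then compound at final 16 μg/mL. Incubated 37 °C, 200 rpm, 60 min; survivors counted on TSA. Three independent experiments, one replicate each.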

Escherichia coli [16] = assay: Antibacterial activity against Escherichia coli ATCC 25922 after 18 to 20 hrs in presence of 95% serum by broth microdilution method; in short: as §2
Enterococcus faecium [17] = assay: Antibacterial activity against Enterococcus faecium ATCC 19434 after 18 to 20 hrs by broth microdilution method; in short: as §3
Staphylococcus aureus [18] = assay: Antibiofilm activity against methicillin-resistant Staphylococcus aureus LAC established catheter-associated biofilm model after 72 hrs
Acinetobacter baumannii [19] = assay: Bactericidal activity against Acinetobacter baumannii ATCC 19606; settings: ATCC 19606 = CIP 70.34 = JCM 6841, read-out: MBC99.9; in short: as §1
Staphylococcus aureus [20] = assay: Antibiofilm activity against methicillin-resistant Staphylococcus aureus LAC established catheter-associated biofilm model at 20 times MIC after 72 hrs relative to control

SMILES	MBC (Enterococcus faecium [1]) [µg/mL]	Activity (Staphylococcus aureus [2])	MIC (Acinetobacter baumannii [3]) [µg/mL]	MIC (Klebsiella pneumoniae [4]) [µg/mL]	MIC (Staphylococcus aureus [5]) [µg/mL]	MIC (Staphylococcus aureus [6]) [µg/mL]	MIC (Escherichia coli [7]) [µg/mL]	MIC (Pseudomonas aeruginosa [8]) [µg/mL]	MBC (Staphylococcus aureus [9]) [µg/mL]	MBC (Klebsiella pneumoniae [10]) [µg/mL]	MBC (Pseudomonas aeruginosa [11]) [µg/mL]	MIC (Staphylococcus aureus [12]) [µg/mL]	MBC (Staphylococcus aureus [13]) [µg/mL]	MBC (Escherichia coli [14]) [µg/mL]	Activity (Pseudomonas aeruginosa [15])	MIC (Escherichia coli [16]) [µg/mL]	MIC (Enterococcus faecium [17]) [µg/mL]	Activity (Staphylococcus aureus [18])	MBC (Acinetobacter baumannii [19]) [µg/mL]	Activity (Staphylococcus aureus [20]) [%]
CCCCCCCCCC(=O)N[C@@H](CCN)C(=O)N[C@H](C(=O)N[C@@H](CCN)C(=O)N[C@H](Cc1ccccc1)C(=O)N[C@@H](CC(C)C)C(=O)N[C@@H](CCN)C(=O)N[C@@H](C(=O)N[C@@H](CC(C)C)C(=O)N[C@@H](CO)C(N)=O)C(C)C)[C@@H](C)CC (Decanoyl-[Dab]I[Dab][dF]L[Dab][dV]LS-NH2)	2 to 4 (≈ 1.75 to 3.49 µM)	Active	0.5 to 2 (≈ 0.437 to 1.75 µM)	2 to 4 (≈ 1.75 to 3.49 µM)	16	2 to 4 (≈ 1.75 to 3.49 µM)	2 to 8 (≈ 1.75 to 6.99 µM)	1 to 2 (≈ 0.874 to 1.75 µM)	4 to 8 (≈ 3.49 to 6.99 µM)	4 to 8 (≈ 3.49 to 6.99 µM)	2 to 4 (≈ 1.75 to 3.49 µM)	2 to 4 (≈ 1.75 to 3.49 µM)	2 to 4 (≈ 1.75 to 3.49 µM)	8 (≈ 6.99 µM)	inactive	32	2 (≈ 1.75 µM)	inactive	0.5 to 2 (≈ 0.437 to 1.75 µM)	
CCCCCCCCCC(=O)N[C@@H](Cc1c[nH]c2ccccc12)C(=O)N[C@@H](CC(N)=O)C(=O)N[C@@H](CC(=O)O)C(=O)N[C@@H]1C(=O)NCC(=O)N[C@@H](CCCN)C(=O)N[C@@H](CC(=O)O)C(=O)N[C@H](C)C(=O)N[C@@H](CC(=O)O)C(=O)NCC(=O)N[C@H](CO)C(=O)N[C@@H]([C@H](C)CC(=O)O)C(=O)N[C@@H](CC(=O)c2ccccc2N)C(=O)O[C@@H]1C [DAPTOMYCIN]																				17
